≈ marks a conversion by molar mass, not a printed value. Calls of active or inactive are those of the source. No cut-off for these calls is given here.

We go through four compounds from ChEMBL document CHEMBL1148824, “Quinazolinone derivatives as orally available ghrelin receptor antagonists for the treatment of diabetes and obesity” (J Med Chem, 2007).

Series [1] relates to Rattus norvegicus. Briefly: Half life in Wistar rat plasma at 0.7 mg/kg, iv. The following applies: in vivo. It is filed as ADME, organism-based. The arrangement: dose 0.7 mg/kg, route intravenous.
For another series, the target named is Ghrelin receptor (Ovis aries, UniProt Q8MHZ5). Put plainly: Displacement of [125I]ghrelin from ovine recombinant GHSR1a expressed in HEK293F cells after 6 hrs by scintillation proximity assay. Type of series: cell-based. (In general: In a radioligand displacement assay an active substance lowers the binding of a labelled ligand.)
The target in series [2] is T1, Growth hormone secretagogue receptor type 1 (Homo sapiens, UniProt Q92847). Briefly: Agonist activity at human recombinant GHSR1a expressed in HEK293F cells assessed as stimulation of [35S]GTP-gamma-S binding relative to ghrelin. Type of series: functional, cell-based. Summed up:
(§1)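 Functional read-out as GTPγS binding to membranes from HEK293F cells overexpressing recombinant GHS-R1a; values are the mean of at least two replicates.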
A general note: GTPγS resists hydrolysis and so accumulates on activated G proteins.

The target of series [3] is T1, Growth hormone secretagogue receptor type 1. Briefly: Antagonist activity at human recombinant GHSR1a expressed in HEK293F cells by [35S]GTP-gamma-S binding assay. It is filed as functional, cell-based. The procedure, abridged: as §1
Series [4] in a line: Cmax in Wistar rat at 3 mg/kg, po. The following applies: in vivo. It is filed as ADME, organism-based. The arrangement: dose 3 mg/kg, route oral. The procedure, abridged:
(§2)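 Wistar rat pharmacokinetic screen; single oral dose of 3 mg/kg in PEG400/methanesulfonic acid (80:20) vehicle; plasma exposure measured.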

The target in series [5] is T2, 5-hydroxytryptamine receptor 2C (Homo sapiens, UniProt P28335).
T2 sequence (P28335 whole entry): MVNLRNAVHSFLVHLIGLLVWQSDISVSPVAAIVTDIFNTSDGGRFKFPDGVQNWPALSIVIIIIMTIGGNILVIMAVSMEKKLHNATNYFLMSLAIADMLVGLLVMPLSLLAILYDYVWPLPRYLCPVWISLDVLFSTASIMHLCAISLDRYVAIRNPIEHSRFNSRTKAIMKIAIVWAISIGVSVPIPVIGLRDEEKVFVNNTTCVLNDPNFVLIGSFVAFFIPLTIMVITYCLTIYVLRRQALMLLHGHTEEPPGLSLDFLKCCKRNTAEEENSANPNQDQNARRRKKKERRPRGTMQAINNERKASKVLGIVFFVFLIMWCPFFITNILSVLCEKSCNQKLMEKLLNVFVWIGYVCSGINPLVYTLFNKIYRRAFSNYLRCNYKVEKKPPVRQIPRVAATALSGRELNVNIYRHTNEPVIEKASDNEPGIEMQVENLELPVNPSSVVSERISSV
Put plainly: Displacement of […] from 5HT2c receptor.

Series [6] in a line: Aqueous solubility at pH 7.2. Type of series: physicochemical.
The target in the next series is Cytochrome P450 2D6 (Homo sapiens, UniProt P10635). Briefly: Inhibition of CYP2D6. Type of series: ADME.
The nature of series [7]: AUC (0-t) in Wistar rat plasma at 0.7 mg/kg, iv. Type of series: ADME, organism-based. Also on record: dose 0.7 mg/kg, route intravenous.
A short description of series [8]: Cmax in Wistar rat plasma at 0.7 mg/kg, iv. Type of series: ADME, organism-based. The arrangement: dose 0.7 mg/kg, route intravenous.
The subject of series [9] is Rattus norvegicus. Briefly: Volume of distribution at steady state in Wistar rat plasma at 0.7 mg/kg, iv. It is filed as ADME, organism-based. Also on record: dose 0.7 mg/kg, route intravenous. The conditions noted are these: in vivo.
Series [10] can be described thus: AUC in Wistar rat plasma at 3 mg/kg, po. Type of series: ADME, organism-based. Also on record: dose 3 mg/kg, route oral. Summed up: as §2
The nature of series [11]: Cmax in Wistar rat plasma at 3 mg/kg, po. The arrangement: dose 3 mg/kg, route oral. Type of series: ADME, organism-based. Summed up: as §2
Series [12] in a line: Bioavailability in Wistar rat plasma at 3 mg/kg, po. It is filed as ADME, organism-based.
Series [13] has as its system Mus musculus. Briefly: Decrease in food intake in DIO C57BL/6 mouse at 30 mg/kg, po after 24 hrs relative to control. It is filed as functional, organism-based. Also on record: dose 30 mg/kg.
The test system of series [14] is Mus musculus. Briefly: Decrease in body weight in DIO C57BL/6 mouse at 10 mg/kg, po after 9 days. Type of series: functional, organism-based. The arrangement: dose 10 mg/kg.
Series [15] relates to Mus musculus. Briefly: Decrease in body weight in DIO C57BL/6 mouse at 30 mg/kg, po after 9 days. Type of series: functional.
The nature of series [16]: Cmax in po dosed DIO C57BL/6 mouse after 5 hrs. Type of series: ADME, organism-based. The arrangement: route oral. The following applies: in vivo.
A further series has as its system Brain. Briefly: Drug level in po dosed DIO C57BL/6 mouse brain after 5 hrs relative to plasma concentration. Type of series: ADME, organism-based.
Series [17] has as its system Mus musculus. Briefly: Increase in food intake in DIO C57BL/6 mouse at 30 mg/kg, after 5 hrs relative to control. It is filed as functional.
For series [18], the system named is Rattus norvegicus. Briefly: Decrease in blood glucose level in DIO Wistar rat using at 10 mg/kg after 5 hrs by IPGTT test relative to control. It is filed as functional. The arrangement: scale not given: the % may be the effect or the level left.
The target in series [19] is 5-hydroxytryptamine receptor 2B (Homo sapiens) (UniProt P41595). Put plainly: Binding affinity to 5HT2b receptor.
The target in series [20] is 5-hydroxytryptamine receptor 2A (Homo sapiens) (UniProt P28223). Briefly: Binding affinity to 5HT2a receptor.
The target in series [21] is Motilin receptor (Homo sapiens) (UniProt O43193). Put plainly: Binding affinity to motilin receptor.
The next series is filed under the species Homo sapiens. Put plainly: Binding affinity to calcium channel L type.
A short description of series [22]: Cmax in Wistar rat at 10 mg/kg, po. It is filed as ADME, organism-based. The arrangement: dose 10 mg/kg, route oral. The following applies: in vivo.
Series [23] can be described thus: Bioavailability in Wistar rat plasma at 1 mg/kg, iv. It is filed as ADME, organism-based.
The nature of series [24]: Cmax in Wistar rat plasma at 1 mg/kg, iv. The arrangement: dose 1 mg/kg, route intravenous. It is filed as ADME, organism-based.
Series [25] is described as follows: Volume of distribution in Wistar rat plasma at 1 mg/kg, iv. Also on record: dose 1 mg/kg, route intravenous. It is filed as ADME, organism-based. The conditions noted are these: read-out: Vdss.

Chain of Ghrelin receptor (Q8MHZ5 whole entry): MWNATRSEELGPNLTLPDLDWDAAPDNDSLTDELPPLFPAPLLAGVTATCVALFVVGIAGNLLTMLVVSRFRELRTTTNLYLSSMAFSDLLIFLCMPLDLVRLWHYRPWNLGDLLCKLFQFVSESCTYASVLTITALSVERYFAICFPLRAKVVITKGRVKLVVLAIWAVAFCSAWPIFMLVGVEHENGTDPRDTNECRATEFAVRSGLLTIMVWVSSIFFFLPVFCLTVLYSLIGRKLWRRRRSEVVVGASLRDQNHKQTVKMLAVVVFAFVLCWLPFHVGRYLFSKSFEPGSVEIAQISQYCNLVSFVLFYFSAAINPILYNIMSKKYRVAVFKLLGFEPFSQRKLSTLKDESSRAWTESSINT
T1 sequence (Q92847 whole entry): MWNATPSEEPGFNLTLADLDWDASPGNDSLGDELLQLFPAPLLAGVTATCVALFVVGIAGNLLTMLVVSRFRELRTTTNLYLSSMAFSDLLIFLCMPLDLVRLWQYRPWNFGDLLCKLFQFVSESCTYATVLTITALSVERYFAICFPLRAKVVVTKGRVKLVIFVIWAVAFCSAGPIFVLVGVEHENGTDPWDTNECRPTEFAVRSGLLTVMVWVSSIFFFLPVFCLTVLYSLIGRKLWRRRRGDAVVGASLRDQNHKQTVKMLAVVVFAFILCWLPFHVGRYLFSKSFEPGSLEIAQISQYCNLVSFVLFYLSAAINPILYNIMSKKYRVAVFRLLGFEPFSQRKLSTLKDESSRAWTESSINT
Chain of Motilin receptor (Homo sapiens) (O43193 whole entry): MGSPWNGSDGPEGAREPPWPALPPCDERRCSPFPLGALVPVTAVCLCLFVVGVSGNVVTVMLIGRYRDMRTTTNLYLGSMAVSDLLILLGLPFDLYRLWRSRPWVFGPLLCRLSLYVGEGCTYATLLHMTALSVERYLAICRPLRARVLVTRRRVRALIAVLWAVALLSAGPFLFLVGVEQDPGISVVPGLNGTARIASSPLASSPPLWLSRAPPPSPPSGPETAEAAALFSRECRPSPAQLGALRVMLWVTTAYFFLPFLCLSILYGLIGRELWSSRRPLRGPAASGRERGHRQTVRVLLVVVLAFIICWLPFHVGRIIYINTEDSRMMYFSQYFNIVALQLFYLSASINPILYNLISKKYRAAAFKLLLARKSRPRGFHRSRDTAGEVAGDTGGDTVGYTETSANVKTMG
Chain of 5-hydroxytryptamine receptor 2A (Homo sapiens) (P28223 whole entry): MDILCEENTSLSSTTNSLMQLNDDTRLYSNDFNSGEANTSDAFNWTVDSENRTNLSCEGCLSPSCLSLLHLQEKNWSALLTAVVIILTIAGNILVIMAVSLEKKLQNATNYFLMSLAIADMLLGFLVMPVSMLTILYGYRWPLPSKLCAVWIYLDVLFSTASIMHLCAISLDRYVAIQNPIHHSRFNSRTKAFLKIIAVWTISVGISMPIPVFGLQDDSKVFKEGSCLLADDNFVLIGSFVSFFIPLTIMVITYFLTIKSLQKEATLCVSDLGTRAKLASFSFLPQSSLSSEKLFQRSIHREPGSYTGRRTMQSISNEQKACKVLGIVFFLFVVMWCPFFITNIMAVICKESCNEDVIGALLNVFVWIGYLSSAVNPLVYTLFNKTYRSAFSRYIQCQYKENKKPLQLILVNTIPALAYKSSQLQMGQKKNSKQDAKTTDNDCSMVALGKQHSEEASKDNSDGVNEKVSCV
Chain of 5-hydroxytryptamine receptor 2B (Homo sapiens) (P41595 whole entry): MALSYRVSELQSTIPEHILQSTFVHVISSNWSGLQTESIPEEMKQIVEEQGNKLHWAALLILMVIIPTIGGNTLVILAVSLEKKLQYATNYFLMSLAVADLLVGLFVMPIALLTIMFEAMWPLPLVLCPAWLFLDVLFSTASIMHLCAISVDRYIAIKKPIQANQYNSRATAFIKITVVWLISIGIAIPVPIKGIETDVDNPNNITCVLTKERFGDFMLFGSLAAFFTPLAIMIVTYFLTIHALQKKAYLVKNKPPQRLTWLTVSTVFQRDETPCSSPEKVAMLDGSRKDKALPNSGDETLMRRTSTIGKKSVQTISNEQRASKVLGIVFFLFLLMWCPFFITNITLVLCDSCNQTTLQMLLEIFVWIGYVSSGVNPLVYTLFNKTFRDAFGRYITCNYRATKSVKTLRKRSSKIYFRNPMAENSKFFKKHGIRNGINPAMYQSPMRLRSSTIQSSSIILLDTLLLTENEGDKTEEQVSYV
Chain of Cytochrome P450 2D6 (P10635 whole entry): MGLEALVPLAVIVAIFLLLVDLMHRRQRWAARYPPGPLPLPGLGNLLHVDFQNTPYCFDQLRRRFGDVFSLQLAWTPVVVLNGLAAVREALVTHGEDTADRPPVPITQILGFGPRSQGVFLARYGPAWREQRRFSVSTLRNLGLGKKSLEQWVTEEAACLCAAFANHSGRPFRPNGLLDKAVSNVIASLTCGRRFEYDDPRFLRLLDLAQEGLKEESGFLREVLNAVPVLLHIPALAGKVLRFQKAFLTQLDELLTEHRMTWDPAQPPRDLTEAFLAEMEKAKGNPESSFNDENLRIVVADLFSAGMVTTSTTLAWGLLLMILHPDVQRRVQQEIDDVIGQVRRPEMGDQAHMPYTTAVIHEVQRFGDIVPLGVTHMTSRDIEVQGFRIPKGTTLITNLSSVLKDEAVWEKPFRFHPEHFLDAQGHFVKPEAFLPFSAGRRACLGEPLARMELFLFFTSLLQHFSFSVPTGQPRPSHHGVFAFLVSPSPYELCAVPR

Turning to `CC(C)c1nc2ccc(-c3ccc(F)cc3)cc2c(=O)n1C[C@H]1CCCN(C(C)C)C1`, the t1/2 with Rattus norvegicus [1] turned out to be 16 h. The Ki at Ghrelin receptor is 39 nM; in [5], above 1000 nM. In series [2], the E/Emax worked out at 15%. The Kb in series [3] was 14 nM. In addition, the Cmax in series [4] came to 150 nM; in series [8], 100 ng/mL; in series [11] it was 70 ng/mL; in series [16], 800 nM. Besides, in series [6], the solubility was 280 µM (≈ 118 µg/mL). For the same compound, half-maximal inhibition against Cytochrome P450 2D6 (IC50) was put at 150 nM. The compound also gave an AUC(0-t) in [7] of 580 ng·h/mL. Besides, the Vdss with Rattus norvegicus [9] was determined as 0.68 L/kg. Also, in series [10], the AUC is 1700 ng·h/mL. This compound gave a bioavailability in [12] of 69%. The outcome in the series on Mus musculus [13], in the series with Mus musculus [14] and in the series with Mus musculus [15] was Active. The Drug uptake in the series with Brain is 76%. The Activity is -17% in the series on Mus musculus [17]; -20% in the series with Rattus norvegicus [18]; above 1 µM in [19]; above 1 µM in series [20]; above 1 µM in [21]; above 1 µM in the series filed under Homo sapiens.
`CCCCN(C)c1ccc2nc(-c3ccccc3OC)n(CC3CCCN(CC)C3)c(=O)c2c1` (stereo not given): on Ghrelin receptor, the Ki amounted to 20 nM. Also, the Cmax in series [22] is below 20 nM.
`CCN1CCCC(Cn2c(-c3ccccc3C)nc3ccc(-c4ccc(Cl)cc4)cc3c2=O)C1.Cl` (stereo not given): the bioavailability in series [12] and in series [23] was 29% throughout.
With `Cc1nc2ccc(Oc3ccc(F)cc3)cc2c(=O)n1C[C@H]1CCCN(C(C)C)C1`, the Ki on Ghrelin receptor was 17 nM; in [5], above 1000 nM. The E/Emax in series [2] came out at 11%. Besides, the Kb in series [3] turned out to be 11 nM. For the same compound, the Cmax is 220 nM in series [4], 80 ng/mL in series [11], 110 ng/mL in series [24] and 3400 nM in [16]. Also, the solubility in series [6] came out at 500 µM (≈ 205 µg/mL). In series [10], this compound showed an AUC of 1300 ng·h/mL. Also, the bioavailability in series [12] worked out at 85%. Also, in [25], the Vd was determined as 19.2 L/kg. Further, in the series with Mus musculus [13], the result was Active. The Activity result in the series on Mus musculus [15] was “<=5%”; in the series with Mus musculus [17], -12%; in the series with Rattus norvegicus [18], -23%; in [19], above 1 µM; in series [20], above 1 µM; in [21] it was above 1 µM. In the series filed under Homo sapiens, the Activity was above 1 µM. In the series on Brain, this compound displayed a Drug uptake of 19%.

In general, Ki refers to the equilibrium dissociation constant of an inhibitor or competing ligand from its target. As a reminder, the Kb is the equilibrium dissociation constant of an antagonist, usually derived from a functional assay. For orientation: Cmax means the highest concentration seen after dosing. Usually solubility stands for the concentration that dissolves in the medium under given conditions. What is called IC50 is the concentration at which inhibition is half-maximal. By AUC(0-t) is commonly meant exposure summed from dosing to a finite time, without extrapolation to infinity. As a reminder, the Vdss is a proportionality between amount in the body and measured concentration, not a real space. As a reminder, the AUC is the area under the concentration-time curve, a measure of exposure. By bioavailability is commonly meant dose-corrected exposure relative to a reference, in per cent.
